Data from article PMC6311382 (Angewandte Chemie (International ed. in English), 2015).

Key:
H. pylori HtrA [1] = target: T1, H. pylori HtrA (Helicobacter pylori, UniProt G2J5T2); assay: SPR binding affinity and kinetics to HtrA
T1 sequence (G2J5T2 18-475): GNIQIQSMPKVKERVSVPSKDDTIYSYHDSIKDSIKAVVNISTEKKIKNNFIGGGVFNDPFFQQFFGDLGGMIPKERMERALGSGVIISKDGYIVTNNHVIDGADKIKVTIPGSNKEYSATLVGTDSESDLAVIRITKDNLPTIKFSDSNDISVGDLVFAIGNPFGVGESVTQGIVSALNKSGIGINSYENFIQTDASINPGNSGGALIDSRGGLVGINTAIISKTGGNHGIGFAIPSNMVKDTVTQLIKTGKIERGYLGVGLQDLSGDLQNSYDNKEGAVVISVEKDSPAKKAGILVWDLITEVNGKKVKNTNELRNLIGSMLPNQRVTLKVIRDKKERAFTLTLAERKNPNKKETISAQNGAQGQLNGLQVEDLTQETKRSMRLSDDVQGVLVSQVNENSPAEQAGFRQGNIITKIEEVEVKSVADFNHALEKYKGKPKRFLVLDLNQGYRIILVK

[2] = format: physicochemical; conditions: dynamic light scattering
H. pylori HtrA [3] = target: T1, H. pylori HtrA; assay: Western blot analysis of recombinant E-cadherin cleavage by HtrA; format: biochemical
Summary of the method: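 Recombinant full-length 130 kDa E-cadherin is incubated with H. pylori HtrA and test compound at a range of concentrations. HtrA proteolysis is read by Western blot as generation of the roughly 90 kDa soluble E-cadherin fragment.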

[4] = test system: wild-type H. pylori transmigration; assay: Transwell migration assay across polarized MKN-28 epithelial layer; format: cell-based, Helicobacter pylori; conditions: 50 μM, 24 h, MKN-28 cells
Summary of the method: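 Wild-type H. pylori crossing a polarized epithelial layer of human gastric adenocarcinoma MKN-28 cells in a transwell system, followed for 24 h with test compound at two concentrations. Transmigrated bacteria are read as colony-forming units. Significance at 24 h is tested by one-way ANOVA (Dunnett) against the untreated control.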

[5] = test system: wild-type Campylobacter jejuni transmigration; assay: Transwell migration assay, Campylobacter jejuni; format: cell-based; conditions: 50 and 100 μM, 24 h
Summary of the method: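 Transmigration of wild-type Campylobacter jejuni is followed over 24 h with test compound at two concentrations. Bacteria are counted as colony-forming units. N = 3 independent experiments. Significance at 24 h is tested by one-way ANOVA (Dunnett) against the untreated control.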

H. pylori HtrA [6] = target: T1, H. pylori HtrA; assay: 1H STD NMR binding experiment; conditions: 10 μM HtrA

Structure (SMILES)	koff (H. pylori HtrA [1]) [s⁻¹]	LE (ligand efficiency) (H. pylori HtrA [1]; = −1.4 logKD/(number of non-hydrogen atoms))	solubility kinetic [2] [µM]	proteolytic activity of HtrA (H. pylori HtrA [3]; at 50 μM)	concentration at which inhibition of E-cadherin cleavage is seen (H. pylori HtrA [3]; recombinant E-cadherin) [µM]	inhibition of H. pylori transmigration [4]	inhibition of C. jejuni transmigration, compared with H. pylori [5]	saturation transfer / binding to HtrA (H. pylori HtrA [6])
Cc1ccc(C)n1[C@@H](Cc1ccc(-c2ccc(C(=O)O)o2)cc1)C(=O)O [Compound 2]	1.8	0.24	> 100	blocked	10	significant effects	strikingly dissimilar outcome	direct binding
CO[C@@H]1O[C@H](CO)[C@@H](O)[C@H](O)[C@H]1O [β-methyl-D-glucoside, reference compound]	–	–	–	–	–	–	–	no saturation transfer
